Screens as filed in PubChem BioAssay.
The sample as a whole holds a higher share of hits than the screen did.
UPR CHOP act = activators of apoptotic CHOP UPR arm, primary screen, cell-based, CHO-CHOP luciferase reporter, luminescence, uHTS | UPR activation; percent of tunicamycin response over DMSO baseline | activation, % at 10 µM | 330,000 compounds, 0.34% hits | AID 449763, 2010;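 active = at 10 µM dose, activation of 40% or more, normalized to positive control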;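 note: 100% = tunicamycin at 10 µg/mL and 0% = DMSO alone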
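System: CHO CHOP reporter cells. Amount: 500 cells per well. Buffer or medium: F12 medium, 10% FBS. Compound dosing: one dose, 10 µM in 0.5% DMSO. Incubation: 6 h compound exposure at 37 °C after overnight seeding. Technique: Steady-Glo luciferase luminescence. Benchmarks: tunicamycin and DMSO controls.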
UPR XBP1 act = activators of adaptive XBP1 UPR arm, primary screen, cell-based, CHO-XBP1 luciferase reporter, luminescence, uHTS | IRE1-XBP1 UPR activation; percent of tunicamycin response, DMSO as zero | activation, % at 20 µM | 330,000 compounds, 0.33% hits | AID 463104, 2010;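 active = versus positive control, 20 µM dose yields 30% or more activation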;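 note: 100% = tunicamycin at 10 µg/mL and 0% = DMSO only wells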
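Test system: CHO-XBP1 luciferase reporter cells | Buffer or medium: Serum-containing F12 medium, 10% FBS | Schedule: 6 h compound exposure at 37 °C, 5% CO2 | Detection: Steady-Glo luciferase glow luminescence, 10 min after reagent addition | Read-out basis: Activation, % of tunicamycin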
A1 inh = caspase 3/7 activation in MEF A1-2A-BIM cells, primary screen, A1 inhibitor project, cell-based, luminescence, HTS; 330,000 compounds, 0.066% hits; Caspase-Glo 3/7 luminescence, 3 h; percent of clofoctol response, vehicle zero; caspase activation, % (test concentration not listed); AID 2462, 2010;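 active = over half of replicate activation scores above 10%, or exactly half above 10 with the replicate mean above 10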
CHOP inhibitor = inhibitors of CHOP promoter induction, primary screen, cell-based, unfolded protein response, luciferase reporter; CHO-K1 CHOP-promoter luciferase, tunicamycin-induced, 15-18 h; inhibition, % at 10 µM; 220,000 compounds, 3.8% hits; AID 2732, 2010;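 active = compounds that reduced the stress-induced luciferase reporter signal by more than about 70% of percent inhibition, limit read from the data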;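 note: 0% = tunicamycin plus vehicle and 100% = wells without tunicamycin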
* hit, by the source's call; . = no result given.

SMILES	UPR CHOP act	UPR XBP1 act	A1 inh	CHOP inhibitor
O=C/C(=C\Nc1ccc(Cl)cn1)c1nc2cc(Cl)ccc2o1	0.1	2.3	0.4	75.0*
CSc1nc(C)c2c(n1)N(c1cccc(C)c1)CC2	0.5	-0.9	0.5	88.2*
Cc1cc([N+](=O)[O-])nn1CCCC(=O)Nc1cc(Oc2ccccc2)cc([N+](=O)[O-])c1	1.3	-2.5	1.1	73.7*
COCCNC(=O)CCC1CCN(Cc2ccc(-c3ccccc3)cc2)CC1	-0.5	-2.5	0.2	.
COc1ccc(O)c(/C=N/Nc2nc(C)cc(-c3ccccc3)n2)c1	6.3	-1.6	0.0	.
COc1cccc(/C=N/NC(=O)C(=O)Nc2ccccc2OC(F)(F)C(F)F)c1O	-0.1	-2.6	-0.3	78.1*
Cn1c(-c2c(N)n(-c3ccccc3)c3nc4ccccc4nc23)nc2ccccc21	.	.	0.4	73.9*
O=C(NCCc1cnccn1)C1CCC(=O)N(Cc2ccc(Cl)cc2)C1 (stereo not given)	1.1	2.6	-0.8	.
N#Cc1nc(Cc2cccc3ccccc23)oc1N1CCCCC1	-1.0	3.7	0.5	76.4*
CCCCCCCCn1c2c(c(=N)c3ccccc31)CCC2	16.0	15.0	.	77.2*
COc1cc(-c2cc(C(=O)Nc3ccc(S(=O)(=O)NCc4ccco4)cc3)c3ccccc3n2)cc(OC)c1OC	6.8	0.0	-0.3	78.7*
Cn1c(CC(=O)Nc2ccc(F)cc2)c(Sc2ccccc2)c2ccccc21	0.6	0.7	0.7	78.6*
O=c1c2ccccc2c(C=Nc2ccc(O)cc2)c(O)n1Cc1ccccc1	9.4	4.6	-0.9	92.8*
O=C(O)c1ccc(N/N=C/c2ccncc2)cc1	-0.2	-3.8	-9.3	.
Cc1ccccc1OCC(=O)NC(=S)Nc1ccccc1N1CCN(S(C)(=O)=O)CC1	-2.5	-2.1	0.1	.
CCc1ccc(N2CC(C(=O)OCC(=O)Nc3ccc(C(C)=O)cc3)CC2=O)cc1 (stereo not given)	0.7	0.9	0.2	.
NC(=O)C1CCN(C(=O)COc2ccc3ccc(=O)oc3c2)CC1	0.2	-1.6	0.0	.
CCOC(=O)c1c(C)[nH]c(C(=O)COC(=O)CCNS(=O)(=O)c2ccc(NC(C)=O)cc2)c1C	0.9	-0.3	2.1	.
COCCN(C(=O)COC(=O)CSc1ccc(Cl)cc1)c1c(N)n(CC(C)C)c(=O)[nH]c1=O	3.7	-0.1	.	.
COc1ccc(/C=N/Nc2ccc(C(=O)O)cc2)c(OC)c1OC	5.0	-0.7	-3.0	.
Cc1ccc(-c2nc3n(n2)Cc2ccccc2-3)cc1	-5.2	-2.2	-16.2	25.4
COc1ccccc1N1CCN(C2CCCN(S(=O)(=O)c3ccccc3)C2)CC1 (stereo not given)	-1.2	-4.2	0.9	.
O=C(NCCN1CCOCC1)c1cccc(S(=O)(=O)N(Cc2ccccc2)c2ccccc2)c1	3.8	-1.1	-0.2	.
Cc1cc(C(=O)NCC(=O)OC(C(=O)Nc2cc(C(F)(F)F)ccc2Cl)c2ccccc2)ccc1[N+](=O)[O-] (stereo not given)	0.6	-1.0	1.2	81.7*
CCOC(=O)c1c(C)[nH]c(C(=O)OCCOc2ccc(Cl)cc2)c1C	0.0	-0.1	0.8	72.4*
SMILES	UPR CHOP act	UPR XBP1 act	A1 inh	CHOP inhibitor
O=C(NC1CCCCC1)C(c1ccc(F)cc1)N(CCN1CCOCC1)C(=O)c1ccc(-c2ccccc2)[nH]1 (stereo not given)	2.7	-4.9	1.0	73.1*
COc1cc(/C=C(/C#N)C(=O)NCCc2c[nH]c3ccccc23)ccc1OCc1ccccc1F	16.6	17.5	9.4*	7.8
Cc1ccccc1OCC(=O)N/N=C/c1cn(Cc2ccccc2)c2ccccc12	2.0	-0.8	0.3	73.4*
COc1ccc(-n2c(=S)[nH]c3cc(C(=O)Nc4ccccc4OC)ccc3c2=O)c(OC)c1	-0.5	-4.4	0.7	.
FC(F)(F)c1cccc(NC(=S)N2CCN(c3ccccc3)CC2)c1	3.3	-4.7	0.0	79.9*
Cc1ccc(C)c(SCC(=O)OC/C(O)=C(\C#N)c2nc3ccccc3[nH]2)c1	.	.	.	95.0*
N=C1/C(=C/c2cccn2Cc2ccc(F)cc2)C(=O)N=C2SC=CN12	1.8	3.0	0.4	14.1
CCOC(=O)c1c(C)[nH]c(C)c1C(=O)CSc1nnnn1-c1ccccc1	2.5	1.1	0.0	-7.7
CCc1nnc(NC(=O)c2cc(S(=O)(=O)N3CCOCC3)ccc2N2CCCCC2)s1	.	.	.	71.5*
CCCCOc1ccc2c(c1)/C(=C(\C(Cl)=C(Cl)Cl)[N+](=O)[O-])N2	-0.9	-1.4	0.8	19.5
Cc1cc2ncn(/N=C/c3ccc(-c4ccccc4)o3)c2cc1C	-0.1	0.6	0.2	77.4*
CC(C)Nc1ncnc2ccc(Br)cc12	-1.9	-2.0	0.1	78.6*
O=C(c1ccc(CSc2nc3ccncc3[nH]2)cc1)N1CCN(c2cccc(Cl)c2)CC1	11.9	2.7	-1.4	83.1*
O=C(NC1CCCC1)C(c1ccncc1)N(CCCN1CCOCC1)C(=O)c1ccc(-c2ccccc2)[nH]1 (stereo not given)	0.8	-4.7	0.1	-27.0
CCCc1cc(=O)[nH]c(SCC(=O)Nc2cc(S(=O)(=O)N3CCOCC3)ccc2Cl)n1	-2.4	-2.8	2.5	.
Cc1ccc(NC(=O)c2ccc3c(c2)C(=O)N(c2cc(C)ccc2C)C3=O)nc1	6.6	-3.7	0.1	.
Oc1cccc(C(O)CNCc2ccc(OCc3ccc(Cl)cc3Cl)cc2)c1 (stereo not given)	-0.9	2.1	-0.4	103.8*
Cc1cc(C)c(NC(=O)CNC(=O)c2ccc3c(=O)n4c(nc3c2)CCC4)c(C)c1	0.7	2.7	0.2	.
CCc1ccc(CN(C)C(=O)C2=CC=CN3CCS(=O)(=O)N=C23)cc1	1.4	-0.9	.	.
O=C(O)c1ccc(C(=O)Nc2cccc3ccccc23)c(C(=O)O)c1	1.0	3.2	0.8	.
O=C(c1nn2c(C(F)(F)F)cc(-c3ccco3)nc2c1Br)N1CCCc2ccccc21	0.0	-2.3	1.4	45.6
COc1cc(OC)cc(C(=O)NC(=S)NNC(=O)[C@H]2C[C@@H]2c2ccccc2)c1	2.2	-3.7	0.2	8.1
COC(=O)c1cc(S(=O)(=O)NCCCN2CCCC2=O)cn1C	2.7	-1.2	2.5	.
COc1ccc(-n2ncc3c(N4CCN(c5cc(C)ccc5C)CC4)ncnc32)cc1	0.2	1.8	0.1	-11.1
CC(C)Cn1c(=O)c(C(=O)N/N=C/c2cccc(F)c2)c(O)c2ccccc21	1.5	2.6	-0.9	82.1*
SMILES	UPR CHOP act	UPR XBP1 act	A1 inh	CHOP inhibitor
CCn1cc(C(=O)O)c(=O)c2cc(F)c(N3CCN(C(=S)NC(=O)c4ccc(Br)cc4)CC3)cc21	-2.5	4.9	-0.4	73.2*
COc1ccc(CN(C)C(=O)C2CCN(C(=O)Nc3ccccc3)CC2)cc1	-0.3	-1.0	-0.2	.
CCCC(=O)Nc1ccc(C(=O)Nc2cc(C(F)(F)F)ccc2Cl)cc1	-0.8	5.8	0.0	73.3*
O=C(O)Cn1cc(/C=C/[N+](=O)[O-])c2ccccc21	-0.9	-0.1	-0.6	-16.5
OC(COCc1ccc(Cl)cc1)CN1CCN(CC(O)COCc2ccc(Cl)cc2)CC1 (stereo not given)	2.1	1.9	1.4	88.1*
Cc1ccccc1S(=O)(=O)Cc1ccc(C(=O)NCCCN2CCC(C)CC2)o1	-1.0	-5.0	-0.8	.
